Activity calls are given as the source filed them. The rule behind the calls is not given here.
Tests used:
Sindbis virus = test: Antiviral activity against Sindbis virus infected Hela cells assessed as inhibition of virus-induced cytopathicity; type: functional, organism-based
[1] = test system: Respiratory syncytial virus; test: Antiviral activity against Respiratory syncytial virus infected human HeLa cells assessed as inhibition of virus-induced cytopathicity; type: functional, organism-based
Procedure, shortened: (§1)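 Confluent monolayers (feline kidney Crandell, Vero, HEL or HeLa, as named for each virus) were infected with 100 CCID50 of virus and allowed to adsorb for 1 h. Unbound virus was then removed, and cultures were incubated with test compound in serial dilutions (200, 40, 8 … µM). Cytopathicity was scored once untreated infected controls reached complete cytopathic effect.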

[2] = test system: Vesicular stomatitis virus; test: Antiviral activity against Vesicular stomatitis virus infected Hela cells assessed as inhibition of virus-induced cytopathicity; type: functional, organism-based
Feline coronavirus = test: Antiviral activity against Feline coronavirus infected feline kidney crandell cells assessed as inhibition of virus-induced cytopathicity; type: functional, organism-based; procedure, shortened: as §1
Vaccinia virus = test: Antiviral activity against Vaccinia virus infected human HEL cells assessed as inhibition of virus-induced cytopathicity; type: functional, organism-based; conditions: Orthopoxvirus vaccinia
Coxsackievirus B4 [3] = test: Antiviral activity against Human coxsackievirus B4 infected VERO cells assessed as inhibition of virus-induced cytopathicity; type: functional, organism-based; procedure, shortened: as §1
[4] = test system: Mammalian orthoreovirus 1; test: Antiviral activity against Mammalian orthoreovirus 1 infected VERO cells assessed as inhibition of virus-induced cytopathicity; type: functional, organism-based; procedure, shortened: as §1
Human alphaherpesvirus 2 = test: Antiviral activity against Human herpesvirus 2 strain G infected human HEL cells assessed as inhibition of virus-induced cytopathicity; type: functional, organism-based; procedure, shortened: as §1
Human respirovirus 3 = test: Antiviral activity against Human parainfluenza virus 3 infected Vero cells assessed as inhibition of virus-induced cytopathicity; type: functional, organism-based; procedure, shortened: as §1
[5] = Antioxidant activity assessed as inhibition of AAPH-induced lipid peroxidation at 1 X 10^-4 M; type: functional
[6] = test system: Vesicular stomatitis virus; test: Antiviral activity against Vesicular stomatitis virus infected HEL cells assessed as inhibition of virus-induced cytopathicity; type: functional, organism-based
Punta Toro virus = test: Antiviral activity against Punta Toro virus infected Hela cells assessed as inhibition of virus-induced cytopathicity; type: functional, organism-based
Human alphaherpesvirus 1 = test: Antiviral activity against […] 1 KOS infected in human HEL cells assessed as inhibition of virus-induced cytopathicity; type: functional, organism-based; procedure, shortened: as §1
Coxsackievirus B4 [7] = test: Antiviral activity against Human coxsackievirus B4 infected human HeLa cells assessed as inhibition of virus-induced cytopathicity; type: functional, organism-based; procedure, shortened: as §1
Influenza A virus = test: Antiviral activity against Unidentified Influenza A virus (H1N2) infected MDCK cells assessed as inhibition of virus-induced cytopathicity; type: functional, organism-based
[8] = test system: Radical scavenging activity; test: Antioxidant activity assessed as DPPH radical scavenging activity at 1 X 10^-4 M after 20 min; type: functional
Procedure, shortened: (§2)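 Test compound was mixed with DPPH (0.05 and 0.1 mM) in ethanol. Absorbance at 517 nm was read after 20 and 60 min and compared with the NDGA standard, with ethanol as control. Each experiment was run at least in triplicate, and the SD of absorbance was <10% of the mean.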

[9] = test system: Radical scavenging activity; test: Antioxidant activity assessed as DPPH radical scavenging activity at 5 X 10^-5 M after 60 min; type: functional; procedure, shortened: as §2
[10] = test system: Radical scavenging activity; test: Antioxidant activity assessed as DPPH radical scavenging activity at 1 X 10^-4 M after 60 min; type: functional; procedure, shortened: as §2
[11] = test system: Radical scavenging activity; test: Antioxidant activity assessed as DPPH radical scavenging activity at 5 X 10^-5 M after 20 min; type: functional; procedure, shortened: as §2
[12] = target: T1, Seed linoleate 13S-lipoxygenase-1 (Glycine max) (UniProt P08170); test: Inhibition of Glycine max (soybean) lipoxygenase using sodium linoleate as substrate at 1 X 10^-4
T1 sequence (whole entry): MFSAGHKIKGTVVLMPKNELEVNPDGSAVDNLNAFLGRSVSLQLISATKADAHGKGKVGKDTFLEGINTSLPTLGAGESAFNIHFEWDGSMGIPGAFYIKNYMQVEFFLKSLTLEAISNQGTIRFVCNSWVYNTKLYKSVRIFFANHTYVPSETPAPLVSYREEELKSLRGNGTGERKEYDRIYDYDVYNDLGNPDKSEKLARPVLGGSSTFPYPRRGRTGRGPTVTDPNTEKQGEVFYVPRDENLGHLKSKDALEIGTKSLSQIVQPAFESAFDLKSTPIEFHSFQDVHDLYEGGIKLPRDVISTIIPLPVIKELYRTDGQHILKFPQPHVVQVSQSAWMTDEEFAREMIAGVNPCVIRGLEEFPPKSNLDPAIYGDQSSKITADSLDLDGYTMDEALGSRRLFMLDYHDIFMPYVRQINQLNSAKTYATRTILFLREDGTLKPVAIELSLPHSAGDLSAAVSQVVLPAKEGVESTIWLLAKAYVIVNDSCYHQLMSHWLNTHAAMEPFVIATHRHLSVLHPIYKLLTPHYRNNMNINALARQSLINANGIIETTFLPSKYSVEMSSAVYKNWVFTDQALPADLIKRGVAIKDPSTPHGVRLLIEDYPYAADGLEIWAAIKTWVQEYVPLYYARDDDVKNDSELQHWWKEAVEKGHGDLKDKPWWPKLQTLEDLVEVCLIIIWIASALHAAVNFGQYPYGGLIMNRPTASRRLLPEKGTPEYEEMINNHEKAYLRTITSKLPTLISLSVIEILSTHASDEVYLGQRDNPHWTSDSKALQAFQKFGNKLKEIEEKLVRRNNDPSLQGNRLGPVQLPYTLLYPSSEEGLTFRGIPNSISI

[13] = Antioxidant activity assessed as inhibition of AAPH-induced lipid peroxidation at 1 X 10^-5 M; type: functional

## Cc1c(C)c2c(c(C)c1O)CCC(C)(C(=O)O)O2 (centres undefined)
Sindbis virus
  Activity: inactive
[1]
  Activity: inactive
[2]
  Activity: inactive
Feline coronavirus
  Activity: inactive
Vaccinia virus
  Activity: inactive
Coxsackievirus B4 [3]
  Activity: inactive
[4]
  Activity: inactive
Human alphaherpesvirus 2
  Activity: inactive
Human respirovirus 3
  Activity: inactive
[5]
  inhibition: 63%
[6]
  Activity: inactive
Punta Toro virus
  Activity: inactive
Human alphaherpesvirus 1
  Activity: inactive
Coxsackievirus B4 [7]
  Activity: inactive
Influenza A virus
  Activity: inactive
Influenza A virus; H1N1
  Activity: inactive

## CCONC(=O)OC(c1ccccc1)c1cccc(C(C)C(=O)NOCC)c1 (centres undefined)
[8]
  inhibition: 2.3%
Sindbis virus
  Activity: inactive
[1]
  Activity: inactive
[2]
  Activity: inactive
Feline coronavirus
  Activity: inactive
[9]
  inhibition: 3.7%
Vaccinia virus
  Activity: inactive
Coxsackievirus B4 [3]
  Activity: inactive
[10]
  inhibition: 1.1%
[4]
  Activity: inactive
Human alphaherpesvirus 2
  Activity: inactive
Human respirovirus 3
  Activity: inactive
[11]
  inhibition: 2.5%
[5]
  inhibition: 54.5%
[6]
  Activity: inactive
Punta Toro virus
  Activity: inactive
Human alphaherpesvirus 1
  Activity: inactive
Coxsackievirus B4 [7]
  Activity: inactive
[12]
  inhibition: 22.3%
[13]
  inhibition: inactive
Influenza A virus
  Activity: inactive
Influenza A virus; H1N1
  Activity: inactive

## CC(C(=O)NOCc1ccccc1)c1cccc(C(OC(=O)NOCc2ccccc2)c2ccccc2)c1 (centres undefined)
[8]
  inhibition: inactive
Sindbis virus
  Activity: inactive
[1]
  Activity: inactive
[2]
  Activity: inactive
Feline coronavirus
  Activity: inactive
[9]
  inhibition: 5.6%
Vaccinia virus
  Activity: inactive
Coxsackievirus B4 [3]
  Activity: inactive
[10]
  inhibition: inactive
[4]
  Activity: inactive
Human alphaherpesvirus 2
  Activity: inactive
Human respirovirus 3
  Activity: inactive
[11]
  inhibition: 3.4%
[5]
  inhibition: 99.3%
[6]
  Activity: inactive
Punta Toro virus
  Activity: inactive
Human alphaherpesvirus 1
  Activity: inactive
Coxsackievirus B4 [7]
  Activity: inactive
[12]
  inhibition: 40.8%
[13]
  inhibition: 49.2%
Influenza A virus
  Activity: inactive
Influenza A virus; H1N1
  Activity: inactive

## CC(C(=O)NCCc1ccccc1)c1cccc(C(OC(=O)NCCc2ccccc2)c2ccccc2)c1 (centres undefined)
[8]
  inhibition: inactive
Sindbis virus
  Activity: inactive
[1]
  Activity: inactive
[2]
  Activity: inactive
Feline coronavirus
  Activity: inactive
[9]
  inhibition: 8.5%
Vaccinia virus
  Activity: inactive
Coxsackievirus B4 [3]
  Activity: inactive
[10]
  inhibition: 2.2%
[4]
  Activity: inactive
Human alphaherpesvirus 2
  Activity: inactive
Human respirovirus 3
  Activity: inactive
[11]
  inhibition: 3.6%
[5]
  inhibition: 99%
[6]
  Activity: inactive
Punta Toro virus
  Activity: inactive
Human alphaherpesvirus 1
  Activity: inactive
Coxsackievirus B4 [7]
  Activity: inactive
[12]
  inhibition: 18.9%
[13]
  inhibition: 22.5%
Influenza A virus
  Activity: inactive
Influenza A virus; H1N1
  Activity: inactive

## CC(Cc1ccc(O)c(O)c1)C(C)Cc1ccc(O)c(O)c1 (centres undefined)
[8]
  inhibition: 93%
Sindbis virus
  Activity: inactive
[1]
  Activity: inactive
[2]
  Activity: inactive
Feline coronavirus
  Activity: inactive
[9]
  inhibition: 83%
Vaccinia virus
  Activity: inactive
Coxsackievirus B4 [3]
  Activity: inactive
[10]
  inhibition: 97%
[4]
  Activity: inactive
Human alphaherpesvirus 2
  Activity: inactive
Human respirovirus 3
  Activity: inactive
[11]
  inhibition: 81%
[6]
  Activity: inactive
Punta Toro virus
  Activity: inactive
Human alphaherpesvirus 1
  Activity: inactive
Coxsackievirus B4 [7]
  Activity: inactive
Influenza A virus
  Activity: inactive
Influenza A virus; H1N1
  Activity: inactive

## CC(C(=O)NC1CCCCC1)c1cccc(C(OC(=O)NC2CCCCC2)c2ccccc2)c1 (centres undefined)
[8]
  inhibition: inactive
Sindbis virus
  Activity: inactive
[1]
  Activity: inactive
[2]
  Activity: inactive
Feline coronavirus
  Activity: inactive
[9]
  inhibition: 3.1%
Vaccinia virus
  Activity: inactive
Coxsackievirus B4 [3]
  Activity: inactive
[10]
  inhibition: inactive
[4]
  Activity: inactive
Human alphaherpesvirus 2
  Activity: inactive
Human respirovirus 3
  Activity: inactive
[11]
  inhibition: 2%
[5]
  inhibition: 96.1%
[6]
  Activity: inactive
Punta Toro virus
  Activity: inactive
Human alphaherpesvirus 1
  Activity: inactive
Coxsackievirus B4 [7]
  Activity: inactive
[12]
  inhibition: 22.7%
[13]
  inhibition: 5.4%
Influenza A virus
  Activity: inactive
Influenza A virus; H1N1
  Activity: inactive

## CC(C(=O)N1CCCC1)c1cccc(C(OC(=O)N2CCCC2)c2ccccc2)c1 (centres undefined)
[8]
  inhibition: 2.6%
Sindbis virus
  Activity: inactive
[1]
  Activity: inactive
[2]
  Activity: inactive
Feline coronavirus
  Activity: inactive
[9]
  inhibition: 6.5%
Vaccinia virus
  Activity: inactive
Coxsackievirus B4 [3]
  Activity: inactive
[10]
  inhibition: 2.7%
[4]
  Activity: inactive
Human alphaherpesvirus 2
  Activity: inactive
Human respirovirus 3
  Activity: inactive
[11]
  inhibition: 5.7%
[5]
  inhibition: 77.2%
[6]
  Activity: inactive
Punta Toro virus
  Activity: inactive
Human alphaherpesvirus 1
  Activity: inactive
Coxsackievirus B4 [7]
  Activity: inactive
[12]
  inhibition: 12.7%
[13]
  inhibition: 16.4%
Influenza A virus
  Activity: inactive
Influenza A virus; H1N1
  Activity: inactive

## CC(C(=O)N1CCCCC1)c1cccc(C(OC(=O)N2CCCCC2)c2ccccc2)c1 (centres undefined)
[8]
  inhibition: 1.7%
Sindbis virus
  Activity: inactive
[1]
  Activity: inactive
[2]
  Activity: inactive
Feline coronavirus
  Activity: inactive
[9]
  inhibition: 10%
Vaccinia virus
  Activity: inactive
Coxsackievirus B4 [3]
  Activity: inactive
[10]
  inhibition: 4.3%
[4]
  Activity: inactive
Human alphaherpesvirus 2
  Activity: inactive
Human respirovirus 3
  Activity: inactive
[11]
  inhibition: 8.6%
[5]
  inhibition: 97.4%
[6]
  Activity: inactive
Punta Toro virus
  Activity: inactive
Human alphaherpesvirus 1
  Activity: inactive
Coxsackievirus B4 [7]
  Activity: inactive
[12]
  inhibition: inactive
[13]
  inhibition: 25.5%
Influenza A virus
  Activity: inactive
Influenza A virus; H1N1
  Activity: inactive

## O=C(O)/C=C/c1ccc(O)c(O)c1
Sindbis virus
  Activity: inactive
[1]
  Activity: inactive
[2]
  Activity: inactive
Feline coronavirus
  Activity: inactive
Vaccinia virus
  Activity: inactive
Coxsackievirus B4 [3]
  Activity: inactive
[4]
  Activity: inactive
Human alphaherpesvirus 2
  Activity: inactive
Human respirovirus 3
  Activity: inactive
[6]
  Activity: inactive
Punta Toro virus
  Activity: inactive
Human alphaherpesvirus 1
  Activity: inactive
Coxsackievirus B4 [7]
  Activity: inactive
Influenza A virus
  Activity: inactive
Influenza A virus; H1N1
  Activity: inactive

## CONC(=O)OC(c1ccccc1)c1cccc(C(C)C(=O)NOC)c1 (centres undefined)
[8]
  inhibition: 1.8%
Sindbis virus
  Activity: inactive
[1]
  Activity: inactive
[2]
  Activity: inactive
Feline coronavirus
  Activity: inactive
[9]
  inhibition: 4.1%
Vaccinia virus
  Activity: inactive
Coxsackievirus B4 [3]
  Activity: inactive
[10]
  inhibition: 3.2%
[4]
  Activity: inactive
Human alphaherpesvirus 2
  Activity: inactive
Human respirovirus 3
  Activity: inactive
[11]
  inhibition: inactive
[5]
  inhibition: 61%
[6]
  Activity: inactive
Punta Toro virus
  Activity: inactive
Human alphaherpesvirus 1
  Activity: inactive
Coxsackievirus B4 [7]
  Activity: inactive
[12]
  inhibition: 26.9%
[13]
  inhibition: 2.5%
Influenza A virus
  Activity: inactive
Influenza A virus; H1N1
  Activity: inactive
